The list is not random: actives were taken first. Their share in the collection is about 1.5%.
Keap1 Nrf2 FP: disrupts human Keap1 binding to Nrf2 peptide; AID 504523; Q14145; inhibition, % at 9.4 µM; 0.15% of 340,000 active; Keap1 Kelch-Nrf2 peptide fluorescence polarization, 1536-well; in the data active means inhibition above about 12%;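 further: human Keap1 Kelch domain with fluorescein labeled Nrf2 9mer peptide probe; 0% = neutral control wells and 100% = peptide positive control; higher means more block of Keap1 binding to Nrf2 peptide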
Target sequence (Q14145 whole entry, looked up, the tested form may be a part): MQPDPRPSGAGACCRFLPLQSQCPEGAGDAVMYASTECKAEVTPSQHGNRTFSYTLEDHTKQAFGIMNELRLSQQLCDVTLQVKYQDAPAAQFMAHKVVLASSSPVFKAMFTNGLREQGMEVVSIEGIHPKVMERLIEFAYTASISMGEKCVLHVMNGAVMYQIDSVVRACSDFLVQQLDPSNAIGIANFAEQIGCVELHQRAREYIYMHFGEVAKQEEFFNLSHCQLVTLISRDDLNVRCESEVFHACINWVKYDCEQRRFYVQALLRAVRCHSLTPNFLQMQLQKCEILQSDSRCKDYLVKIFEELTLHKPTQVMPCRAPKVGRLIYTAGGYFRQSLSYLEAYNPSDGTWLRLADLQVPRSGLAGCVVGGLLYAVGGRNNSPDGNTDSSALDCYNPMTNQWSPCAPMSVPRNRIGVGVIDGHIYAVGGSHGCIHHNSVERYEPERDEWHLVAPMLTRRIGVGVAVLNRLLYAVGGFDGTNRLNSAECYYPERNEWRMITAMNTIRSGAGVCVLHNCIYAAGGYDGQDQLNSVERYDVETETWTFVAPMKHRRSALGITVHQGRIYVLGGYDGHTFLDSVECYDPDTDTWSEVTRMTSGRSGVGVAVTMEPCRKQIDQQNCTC
CaV13 FRET inh: Disruptors of the CACNA1D IQ motif to Ca2+-dependent inactivation inhibitor domain association, primary screening, Förster resonance energy transfer in intact living …; 0.098% of 340,000 active; HEK cells, CFP/YFP FRET ICDI-IQ, plate reader, 10 min; percent FRET-ratio fall versus neutral wells; inhibition, % at 12.3 µM; AID 743397;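 active means mean replicate inhibition of at least 30% and at least 1% of replicates passing that level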;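 further: 0% = median of the neutral control wells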
CAL PDZ FP-1: blocks peptide binding to human CAL PDZ domain. AID 504414. 0.02% of 330,000 active. Q9HD26. purified CAL PDZ, TMR-peptide fluorescence polarization, 1 h. inhibition, % at 20 µM;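 active means highest replicate inhibition of at least 40%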;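 further: plate controls were DMSO neutral control wells for no effect and unlabeled competitor peptide control wells for full effect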
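material = purified tagged CAL PDZ domain construct (CerCALP) | compound dosing = 20 µM, one dose | times = 1 h at RT | measured by = fluorescence polarization from S- and P-plane intensities, G-factor corrected | read-out = inhibition from polarization loss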
LANA DNA inh: inhibitors of KSHV LANA C-terminal domain DNA binding | MBP-C-LANA/FAM-LBS DNA binding, fluorescence polarization | inhibition, % at 9 µM | 0.078% of 340,000 active | AID 504423;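 active means highest replicate inhibition at or above 60% at 9 µM, even if other replicates fall short; inactive means all replicates below 60% inhibition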;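 further: 0% = neutral control wells and 100% = 4 µM acridine orange control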
CAL PDZ FP-2: CAL PDZ (human) peptide binding inhibition; inhibition, % at 24.9 µM; purified CAL PDZ, TMR-peptide fluorescence polarization, 1 h; AID 602252; 0.92% of 300,000 active;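 active means mean inhibition of at least 30% with at least half of replicates also reaching 30%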;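 further: 0% = DMSO neutral control and 100% = excess unlabeled competitor peptide PRC23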
LANA-H2B inh: blocks KSHV LANA binding to histone H2A/H2B | Q9QR71 | 0.6% of 320,000 active | inhibition, % (concentration not given with the values) | cell-free LANA-H2A/H2B peptide, fluorescence polarization; in the data active means inhibition mostly above about 10%, no sharp cut-off; inactive means mostly below about 6.7%
The depositor's hits bear a star; . = no result given; + = active, no number; ! = a repeat was not active.

SMILES	Keap1 Nrf2 FP	CaV13 FRET inh	CAL PDZ FP-1	LANA DNA inh	CAL PDZ FP-2	LANA-H2B inh
Oc1ccccc1CNc1cnc2ccccc2c1	-8	-7	-3	-1	-2	20*
COC(=O)N1C[C@H](OC(=O)c2ccc(-c3ccccc3)cc2)[C@H]2C[C@@H]1c1ccccc1O2	.	-5	.	.	.	.
Cc1cccc(N(O)C(=O)Nc2cccc(Cl)c2)c1	-2	-18	-1	4	31*	3
O=C(O)c1ccc(CNC(=O)c2ccccc2NC(=O)c2ccc([N+](=O)[O-])cc2)cc1	-2	-4	.	0	50*	-8
O=C(C[C@H]1CC[C@H]2[C@@H](COC[C@@H](O)CN2S(=O)(=O)c2ccccc2)O1)N[C@@H]1CCN(Cc2ccccc2)C1	.	-4	.	.	.	.
CCN=C1NC(c2ccc(Cl)cc2)C(C(=O)OC)=C(C)N1Cc1cccc(C(F)(F)F)c1 (centres undefined)	.	-4	.	.	.	.
COC(=O)c1sccc1NC(=S)N1CCN(C)CC1	0	-14	0	-2	+	-1
CC(=O)N1CCc2c(sc(NC(=O)C3CCN(S(=O)(=O)c4cccs4)CC3)c2C(N)=O)C1	0	-7	-2	4	-1	-7
COC(=O)C1=C(C)N(Cc2cccc(C(F)(F)F)c2)C(=NCC2CC2)NC1c1cccc(C(F)(F)F)c1 (centres undefined)	.	-4	.	.	.	.
Cc1cc(C)cc(NC(=O)COc2coc(CN3CCc4ccccc43)cc2=O)c1	2	-6	0	1	2	-4
CCCN1C(=O)c2ccccc2NC1c1ccc(C)cc1 (centres undefined)	3	-3	-2	-1	-3	1
Cc1ccc(N2C(=O)CC(N(O)C3CC(=O)N(c4ccc(C)cc4)C3=O)C2=O)cc1 (centres undefined)	0	-4	-2	1	59*	0
COc1ccc(S(=O)(=O)N2CCCCC2)cc1NC(=O)C1CC1	-2	-15	-1	0	32*	1
CCOc1ccc(-n2c(SCC(=O)Nc3nccs3)nnc2-c2ccoc2C)cc1	-3	179*	-2	1	-3	4
CC(=O)c1ccc(N2CCN(S(=O)(=O)c3cn(C)cn3)CC2)cc1	-8	-4	-2	-1	-2	8.8*
Cc1sc(NC(=O)CN2C(=O)NC3(CCCC3)C2=O)nc1-c1ccc(F)cc1	-4	-5	-2	1	-4	1
CCSc1ccccc1C(=O)NCCc1ccccc1	-1	-1	0	-1	46*	4
C[C@H](CO)N1C[C@H](C)[C@H](CN(C)S(=O)(=O)c2cccs2)Oc2ncc(Br)cc2C1=O	.	-5	.	.	.	.
Cn1c(Cc2cccs2)n[nH]c1=S	3	-8	0	1	38*	5
COc1ccc2cc(C(=O)N/N=C/c3sc4ccccc4c3O)ccc2c1	-20	-10	-1	-8	-11	-7
O=C(Cc1ccccc1[N+](=O)[O-])NCCCN1CCOCC1	-2	-2	-2	0	-1	+
CS(=O)(=O)Nc1ccccc1C(=O)NC1CC2CCC1C2 (centres undefined)	1	-6	-3	0	-1	5
COCCOC(=O)c1c(C)nc(SCC(=O)Nc2cccc3ccccc23)c(C#N)c1-c1ccco1	-2	-4	0	0	-1	2
CCOC(=O)[C@]12CCCC=C1N(Cc1cccc3ccccc13)C(=O)[C@H](CC(=O)N1CCSCC1)C2	.	-3	.	.	.	.
Cn1cccc1/C=C1\SC(=S)N(NC(=O)c2ccc(F)cc2)C1=O	-38	-4	0	-9	-3	0
SMILES	Keap1 Nrf2 FP	CaV13 FRET inh	CAL PDZ FP-1	LANA DNA inh	CAL PDZ FP-2	LANA-H2B inh
CCN(CC)Cc1cc(C(C)(C)C)cc(N2CCOCC2)c1O	-2	-2	0	-1	-2	.
CN1CCc2c(sc(NC(=O)c3cc(Cl)sc3Cl)c2C(N)=O)C1	.	+	.	.	.	1
COc1ccc(N2CCN(C(=O)COC(=O)Cc3cccc(OC)c3)CC2)cc1	5	-16	-2	2	-5	4
Cc1c(Cl)c(=O)n2c(=O)c(Cl)c(C)n12	5	+	-1	5	0	5
COC(=O)c1sc2nc(C)nc(SCC(=O)C(C)(C)C)c2c1C	1	-6	-1	2	43*	-1
CN(Cc1ccccc1)C(=O)COc1cccnc1[N+](=O)[O-]	-4	-4	-2	4	0	-1
CCCCCCCc1c(O)nc(SCC(=O)O)[nH]c1=O	4	-2	-4	2	-5	48*
CC1Cc2ccccc2N1S(=O)(=O)c1cccc(C(=O)Nc2cccnc2)c1 (centres undefined)	3	-5	.	3	34*	-2
O=C(COc1ccccc1)NC1CCCCC1	-1	-4	0	0	-4	1
Nc1[nH]c(C(=O)c2ccccc2)c(-c2ccccc2)c1C(=O)NCCc1c[nH]c2ccccc12	.	-15	.	.	.	.
Nc1c(C=C2C=CC(=O)C=C2)c(=O)nc2sc(CC(=O)N3CCCCC3)nn12	-1	-2	-2	30	-5	1
O=C(/C=C/Nc1ccccc1)c1ccc(Cl)cc1Cl	-2	-3	-1	-2	-6	5.1*
Nc1c(/C=C2/C=CC(=O)C(O)=C2)c(=O)nc2sc(CC(=O)N3CCCC3)nn12	-5	-3	-2	109*	-4	3
CC(C)[C@H](NC(=O)c1ccco1)C(=O)N1CCC[C@H]1C(=O)NCc1ccccc1	.	-3	.	.	.	.
COC(=O)[C@]12C[C@H](CC(=O)NCc3ccc(C)o3)C(=O)N(Cc3ccccc3)C1=C[C@H](C(C)C)O[C@@H]2C1CC1	.	-4	.	.	.	.
CCN1CCN(C(=S)Nc2ccsc2C(=O)OC)CC1	-8	-2	-1	-1	-2	-1
CCn1c2c(n(C(C)=O)c1=O)C[C@@H](c1ccccc1)[C@@H](C)[C@@H](C(=O)N1CCCC1)C2	.	-4	.	.	.	.
Cc1ccc(C)c(NC(=S)NCCN(C2CCCCC2)C2CCCC2)c1	4	-14	-1	4	65*	-3
Cc1ccccc1CS(=O)(=O)Cc1ccc(C(=O)NCCc2ccccc2)o1	-4	-14	0	-1	-2	15*
CN1CCc2c(sc(/N=C/c3c[nH]c4ccccc34)c2C#N)C1	.	-4	.	.	.	38*
COC(=O)c1ccccc1NC(=O)NCc1ccncc1	1	-5	-1	0	3	35*

Screening results (PubChem BioAssay)
